Hits are enriched below; roughly 3.7% of the tested compounds scored in any of these assays.
KCNK3 inh – human KCNK3 channel inhibition, primary screen. AID 602410. 340,000 tested, 0.84% active. O14649. B-score at 10 µM. CHO-KCNK3 thallium flux, FluxOR fluorescence; active compounds read low;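 active = B-score under library mean minus 4 SD, starting fluorescence ratio at most library mean plus 5 SD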;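 also: more negative B-score means stronger inhibition of thallium flux through KCNK3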
Target sequence (O14649 whole entry, looked up): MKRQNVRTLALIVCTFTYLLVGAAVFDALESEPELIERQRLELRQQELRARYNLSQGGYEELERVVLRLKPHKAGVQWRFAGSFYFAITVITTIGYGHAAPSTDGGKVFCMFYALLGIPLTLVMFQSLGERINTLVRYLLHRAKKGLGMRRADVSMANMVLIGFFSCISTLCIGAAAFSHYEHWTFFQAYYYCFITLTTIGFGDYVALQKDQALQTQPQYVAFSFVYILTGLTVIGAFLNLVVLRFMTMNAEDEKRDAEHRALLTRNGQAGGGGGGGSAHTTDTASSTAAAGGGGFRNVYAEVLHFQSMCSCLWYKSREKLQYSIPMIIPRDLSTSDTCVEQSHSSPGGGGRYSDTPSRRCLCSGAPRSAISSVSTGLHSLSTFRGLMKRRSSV
KCNK9 block – human KCNK9 channel inhibition | 310,000 tested, 1.2% active | AID 488922 | Q9NPC2 | HEK293 KCNK9, FluxOR thallium flux fluorescence; active compounds read low | B-score at 10 µM;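 active = ratio B-score over 3 SD below the library mean, with starting fluorescence within 5 SD of its mean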;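 also: negative B-score means less thallium flux so channel inhibition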
KCNQ1 inh – inhibitors of human KCNQ1 potassium channel; AID 2642; 310,000 tested, 1.3% active; CHO-K1 KCNQ1, FluxOR thallium flux fluorescence; active compounds read high; B-score at 10 µM;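 active = compounds whose thallium flux B-score, printed positive for inhibition, exceeds three library SD while starting fluorescence stays within three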;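 also: channel opened by potassium depolarization with thallium stimulus after 20 min compound exposure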
KCNQ1 act – human KCNQ1 channel potentiation or activation; P51787; CHO-K1 KCNQ1, thallium flux FluxOR fluorescence; active compounds read high; B-score at 10 µM; 310,000 tested, 0.35% active; AID 2648;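 active = fluorescence ratio B-score, a plate-corrected score, at least three library SD, with initial intensity B-score within 5 SD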
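assay system = CHO-K1 cells stably expressing KCNQ1 | medium = assay buffer, equal DMSO in all wells | timing = 37 °C overnight plating, 90-min dark dye load, 20-min compound pretreatment | measured by = kinetic FluxOR thallium fluorescence, 10-s 1-Hz baseline, 110-s post-stimulus read | measure = fluorescence change relative to baseline, converted to B score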
Kir21 inh – inhibitors of mouse Kir2.1 inward-rectifier potassium channel | P35561 | HEK293-Kir2.1, FluxOR thallium flux fluorescence; active compounds read low | B-score at 10 µM | 310,000 tested, 0.85% active | AID 1672;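 active = fluorescence ratio B-score at or below minus 3 SD of library scores, with starting-brightness B-score within 2 SD, cut at about -4.2 in these data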;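 also: channel flux triggered by added potassium and thallium sulfate stimulus; B-score of peak minus minimum fluorescence over baseline after thallium stimulus; more negative B-score means stronger Kir2.1 block with less thallium influx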
hERG protect – compounds protecting human hERG from proarrhythmic drug block. CHO-hERG, FluxOR thallium flux, dofetilide IC70 present. AID 1511. 310,000 tested, 0.51% active. Q12809. activation (rescue from dofetilide block), less the hit threshold, % at 10 µM;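 active = activation above the mean of controls blocked by dofetilide plus 5 SD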;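 also: thallium influx through hERG after potassium depolarization seen as dye fluorescence rise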
Numbers stand for hits; i = inactive; nt = no result shown.

SMILES	KCNK3 inh	KCNK9 block	KCNQ1 inh	KCNQ1 act	Kir21 inh	hERG protect
CCC(=O)c1ccc(OCC(=O)OCC(=O)Nc2cccc(S(=O)(=O)N3CCCC3)c2)cc1	i	nt	nt	nt	nt	nt
CC(NC(=O)CCNS(=O)(=O)c1ccc2c(c1)oc(=O)n2C)c1ccccc1 (centres undefined)	i	i	i	i	i	i
COc1ccccc1C(CCNCc1ccc(N(C)C)cc1)c1ccc(OC(C)C)cc1 (centres undefined)	i	i	10	i	-4.4	i
CCOC(=O)N1CCN(S(=O)(=O)c2c(C(=O)N3CCCCC3)c(C)n(C)c2C)CC1	i	i	i	i	i	i
COc1ccccc1N1CCN(C(=O)CCCN2C(=O)c3cccc4cccc(c34)C2=O)CC1	i	i	6	i	i	i
Clc1ccc(CSc2nnc(CNc3cccc(Cl)c3)o2)cc1	i	i	6	i	i	i
Cc1cccc(NC(=O)C(=O)NNC(=O)c2ccc(C(C)(C)C)cc2)c1	i	i	i	73	i	37.4
O=C(CCNS(=O)(=O)c1cccc(C(F)(F)F)c1)NCc1ccco1	i	nt	nt	nt	nt	nt
CC(=O)Oc1ccc(C(=O)Nc2cccc(C(=O)c3ccc(C)c(C)c3)c2)cc1	i	i	6	i	i	i
COCCNC(=O)C(=O)N/N=C/c1ccccc1C(F)(F)F	i	i	i	i	i	i
COc1ccc(OC)c(NC(=O)NNC(=O)COc2ccc(-c3ccccc3)cc2)c1	i	i	i	i	i	i
COc1ccccc1CN(C)CC(=O)Nc1ccc(Cl)cc1F	i	i	i	i	i	i
CCOC(=O)CCCCCN(Cc1ccccc1)S(=O)(=O)c1ccc([N+](=O)[O-])cc1	i	i	7	i	i	i
CCOc1ccc(OCCCCOc2ccccc2C(C)=O)cc1	i	i	7	i	i	i
Nc1ccccc1/C=C/c1ccccc1N	i	nt	nt	nt	nt	nt
CC(NC(=O)C1c2ccccc2Oc2ccccc21)C1CCCO1 (centres undefined)	i	i	i	i	i	i
OCCN(Cc1ccccc1)Cc1ccc(C(F)(F)F)cc1	i	-6.87	i	i	i	i
COc1ccc(OC)c(CCNC(=O)Cn2sc3nc(C)cc(C)c3c2=O)c1	nt	i	6	i	i	i
Cc1ccc(C(=O)C2(C)C3c4cc(Br)ccc4OC(=O)C32C(=O)c2ccco2)cc1 (centres undefined)	i	-7.7	i	i	i	i
O=C(NCC1([N+](=O)[O-])CN(C(=O)c2ccccc2)CN(C(=O)c2ccccc2)C1)c1ccccc1	i	i	i	i	i	i
S=c1nc[nH]c2c1sc1nc(-c3ccccc3)c3c(c12)CCCC3	i	i	i	60	i	52
Cc1ccc2nc(C(=O)N3CCc4c([nH]c5ccccc45)C3c3ccccn3)cn2c1 (centres undefined)	i	i	i	i	i	i
COc1ccc(-c2cccc(C(=O)Nc3ccccc3C)c2)cc1	i	i	i	i	i	i
Cn1cccc1C(=O)NC(=O)COC(=O)c1ccccc1O	i	i	i	i	i	5.3
S=C(NCCSCc1c(Cl)cccc1Cl)Nc1ccccc1	i	i	i	i	-5.13	i
SMILES	KCNK3 inh	KCNK9 block	KCNQ1 inh	KCNQ1 act	Kir21 inh	hERG protect
O=S(=O)(c1ccccc1)N1CCCC1c1nc2ccccc2s1 (centres undefined)	i	i	i	i	-4.5	i
COC(=O)c1ccccc1NC(=O)COC(=O)c1ccccc1N=Nc1ccc(N(C)C)cc1	i	i	i	i	i	i
Cc1ccccc1OCC(=O)NNC(=O)CSc1nc(N)cc(N)n1	i	i	i	i	i	i
COc1ccc(C(=O)N[C@H](C(=O)N2CCN(c3ccccc3F)CC2)C(C)C)cc1	i	i	i	i	i	4.9
CCOc1ccc(C(=O)Nc2cccc3cccnc23)cc1	i	i	i	i	i	i
Cc1ccc(C(=O)NCC(c2ccco2)N2CCc3ccccc3C2)cc1 (centres undefined)	i	i	i	i	i	i
O=S(=O)(NC1c2cccc3cccc(c23)C1Sc1ncccn1)c1ccccc1 (centres undefined)	i	i	i	i	i	i

High-throughput results from PubChem BioAssay.
